Experimental data of several laboratories.
Target: Mitogen-activated protein kinase 15 (MAPK15, Homo sapiens, UniProt Q8TD08)
Residues used in one study (Q8TD08 1-544): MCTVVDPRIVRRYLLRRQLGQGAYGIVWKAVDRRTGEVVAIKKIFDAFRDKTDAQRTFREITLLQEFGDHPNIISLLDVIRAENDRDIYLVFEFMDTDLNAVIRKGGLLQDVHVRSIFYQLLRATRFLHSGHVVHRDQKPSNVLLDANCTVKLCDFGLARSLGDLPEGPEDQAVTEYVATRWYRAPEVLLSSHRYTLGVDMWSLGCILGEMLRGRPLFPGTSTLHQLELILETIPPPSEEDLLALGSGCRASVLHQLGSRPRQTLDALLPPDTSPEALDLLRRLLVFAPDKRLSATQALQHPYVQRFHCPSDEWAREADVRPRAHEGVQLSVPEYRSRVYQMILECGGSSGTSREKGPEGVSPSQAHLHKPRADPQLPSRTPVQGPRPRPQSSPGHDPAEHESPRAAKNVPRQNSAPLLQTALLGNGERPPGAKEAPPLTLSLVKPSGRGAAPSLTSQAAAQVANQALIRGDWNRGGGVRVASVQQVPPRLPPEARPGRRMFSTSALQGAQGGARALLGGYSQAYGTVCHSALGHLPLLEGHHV

SMILES	test	setting	remaining binding [%]
Cc1cnn2ncc(-c3ccnc(N(C)C)n3)c2c1	binding	1 µM	83
Nc1ncc2c(n1)-c1c([nH]c3ccc(C#CC4CC4)cc13)CCCC2	binding, competition with immobilised ligand	1 µM	100
C[C@@H](c1ccc(-n2cnc3c(N)ncnc32)cc1)N1CCc2nn(C)c(Cc3ccccc3)c2C1=O	binding, competition with immobilised ligand	0.1 µM	88
CS(=O)(=O)N1CCCC(NC(=O)[C@H](CCC2CCCCC2)NC(=O)c2ccc(CNC(=O)c3cnc4ccccn34)cc2)C1 (stereo partly shown)	cell-free assay, competition with immobilised ligand	0.1 µM	100
Cc1cnc(Nc2ccc(C(=O)N3CCC(N4CCCC4)CC3)cc2)nc1-c1cc2ccccc2s1	binding, competition with immobilised ligand	1 µM	33
CCS(=O)(=O)c1cc2cc(C[C@](O)(CC(C)(C)c3ccc(F)cc3C(N)=O)C(F)(F)F)[nH]c2cn1	cell-free assay, competition with immobilised ligand	1 µM	100
COc1cnc(Nc2cccc(S(N)(=O)=O)c2)nc1N1CCN(c2ccccc2)CC1	binding, competition with immobilised ligand	1 µM	100
CC1=C(C#N)C(c2ccc3c(c2)c(NC(=O)c2ccccc2C)nn3C)C(C#N)=C(C)N1	cell-free assay, competition with immobilised ligand	1 µM	89
C[C@H]1CCN(c2nccc(-c3cnn4ncccc34)n2)C1	binding	1 µM	74
O=C(Nc1c[nH]nc1C(=O)NC1CCNCC1)c1cc(F)cc(F)c1	binding, competition with immobilised ligand	1 µM	75
CN(c1nccc(-c2cnn3ncccc23)n1)C1CC1	binding	1 µM	85
C[C@H](c1ccc(F)cc1)N(Cc1cccc(C(=O)O)c1)C(=O)c1cnc2ccccc2c1	cell-free assay, competition with immobilised ligand	1 µM	93
c1cncc(-c2cccc(Nc3nccc(NC4CCCCC4)n3)c2)c1	binding, competition with immobilised ligand	10 µM	62
CC1CCCN1c1nccc(-c2cnn3ncccc23)n1 (stereo not shown)	binding	1 µM	100
CCCCN(CCCC)C(=O)CN1C[C@H](c2cc(OC)c3c(c2)OCO3)[C@@H](C(=O)O)[C@@H]1CC(C)(C)CCC	cell-free assay, competition with immobilised ligand	1 µM	100
O=C(c1ccc(Nc2ncc(Cl)c(-c3ccc(Cl)s3)n2)cc1)N1CCC(N2CCCC2)CC1	binding, competition with immobilised ligand	1 µM	3.8
O=S(=O)(NC1CCC(c2cc(F)ccc2F)(S(=O)(=O)c2ccc(Cl)cc2)CC1)C(F)(F)F (stereo not shown)	cell-free assay, competition with immobilised ligand	1 µM	94
N[C@H]1CCN(c2nccc(-c3cnn4ncccc34)n2)C1	binding	1 µM	93
O=C(NCCCN1CCOCC1)c1ccc(Nc2nccc(-c3cc4ccccc4s3)n2)cc1	binding, competition with immobilised ligand	1 µM	10
CCN1CCN(Cc2ccc(C(=O)Nc3ccc(C)c(Oc4ccc5c(c4)CC(=O)N5)c3)cc2C(F)(F)F)CC1	binding, competition with immobilised ligand	1 µM	100
CN(C)c1nccc(-c2cnc3ncccn23)n1	binding	1 µM	50
CNC(=O)[C@@H]1CC[C@@H](n2c(-c3ccc4cnccc4c3)nc3ccc(C(=O)NCc4cccc(C(N)=O)c4)cc32)C1	binding, competition with immobilised ligand	1 µM	95
